Several values for one entry are separate records, joined by “and”; a condition that tells them apart may be missing. Identical values can stand only once.
System: U2OS
Assay: Multiplex assay against U2OS
Format: toxicity, cell-based
Conditions: human
In short: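 Cells stained live at seeding with Hoechst33342, BioTracker Green Microtubule Cytoskeleton Dye, MitoTracker Red and Annexin V Alexa Fluor 680 were imaged on a CQ1 microscope at 37°C and 5% CO2 after compound addition. Their classification by CellPathfinder machine-learning gating ran from Hoechst high-intensity objects versus normal cells, to healthy, pyknosed or fragmented nuclei among normal cells, to mitotic or apoptotic among pyknosed cells. Tubulin, mitochondrial-mass and membrane-permeability phenotypes are per cents of healthy-nucleus cells.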

[1] = 12 h, 1 µM, compound concentration 1 uM, replicate 1
[2] = 12 h, 1 µM, compound concentration 1 uM, replicate 2
[3] = 12 h, 10 µM, compound concentration 10 uM, replicate 1
[4] = 12 h, 10 µM, compound concentration 10 uM, replicate 2
[5] = 24 h, 1 µM, compound concentration 1 uM, replicate 1
[6] = 24 h, 1 µM, compound concentration 1 uM, replicate 2
[7] = 24 h, 10 µM, compound concentration 10 uM, replicate 1
[8] = 24 h, 10 µM, compound concentration 10 uM, replicate 2
[9] = 48 h, 1 µM, compound concentration 1 uM, replicate 1
[10] = 48 h, 1 µM, compound concentration 1 uM, replicate 2
[11] = 48 h, 10 µM, compound concentration 10 uM, replicate 1
[12] = 48 h, 10 µM, compound concentration 10 uM, replicate 2

COc1cc(Nc2nccc(-c3cnn4nc(OC)ccc34)n2)cc(C(F)(F)F)c1
Population Apoptotic (%) [1]: 27% | Population Fragmented Nuclei (%) [1]: 12% | Population Healthy Nuclei (%) [1]: 74% | Population Hoechst High Intensity Objects (%) [1]: 7% | Population Membrane Permeable-Phenotype (%) [1]: 6% | Population Mitochondria Different-Phenotype (%) [1]: 12% | Population Mitotic Cells (%) [1]: 72% | Population Normal (%) [1]: 92% | Population Pyknosed Nuclei (%) [1]: 12% | Population Tubulin-Different-Phenotype (%) [1]: 9% | Total Cell Count [1]: 189 | Population Apoptotic (%) [2]: 50% | Population Fragmented Nuclei (%) [2]: 8% | Population Healthy Nuclei (%) [2]: 86% | Population Hoechst High Intensity Objects (%) [2]: 3% | Population Membrane Permeable-Phenotype (%) [2]: 2% | Population Mitochondria Different-Phenotype (%) [2]: 16% | Population Mitotic Cells (%) [2]: 50% | Population Normal (%) [2]: 96% | Population Pyknosed Nuclei (%) [2]: 5% | Population Tubulin-Different-Phenotype (%) [2]: 16% | Total Cell Count [2]: 44 | Population Apoptotic (%) [3]: 60% | Population Fragmented Nuclei (%) [3]: 32% | Population Healthy Nuclei (%) [3]: 55% | Population Hoechst High Intensity Objects (%) [3]: 15% | Population Membrane Permeable-Phenotype (%) [3]: 7% | Population Mitochondria Different-Phenotype (%) [3]: 46% | Population Mitotic Cells (%) [3]: 39% | Population Normal (%) [3]: 84% | Population Pyknosed Nuclei (%) [3]: 11% | Population Tubulin-Different-Phenotype (%) [3]: 27% | Total Cell Count [3]: 192 | Population Apoptotic (%) [4]: 33% | Population Fragmented Nuclei (%) [4]: 27% | Population Healthy Nuclei (%) [4]: 61% | Population Hoechst High Intensity Objects (%) [4]: 34% | Population Membrane Permeable-Phenotype (%) [4]: 3% | Population Mitochondria Different-Phenotype (%) [4]: 6% | Population Mitotic Cells (%) [4]: 66% | Population Normal (%) [4]: 65% | Population Tubulin-Different-Phenotype (%) [4]: 15% | Total Cell Count [4]: 82 | Population Apoptotic (%) [5]: 24% | Population Fragmented Nuclei (%) [5]: 14% | Population Healthy Nuclei (%) [5]: 61% | Population Hoechst High Intensity Objects (%) [5]: 6% | Population Membrane Permeable-Phenotype (%) [5]: 7% | Population Mitochondria Different-Phenotype (%) [5]: 20% | Population Mitotic Cells (%) [5]: 75% | Population Normal (%) [5]: 93% | Population Pyknosed Nuclei (%) [5]: 24% | Population Tubulin-Different-Phenotype (%) [5]: 16% | Total Cell Count [5]: 214 | Population Apoptotic (%) [6]: 45% | Population Fragmented Nuclei (%) [6]: 10% | Population Healthy Nuclei (%) [6]: 77% | Population Hoechst High Intensity Objects (%) [6]: 2% | Population Membrane Permeable-Phenotype (%) [6]: 4% | Population Mitochondria Different-Phenotype (%) [6]: 10% | Population Mitotic Cells (%) [6]: 54% | Population Normal (%) [6]: 97% | Population Pyknosed Nuclei (%) [6]: 12% | Population Tubulin-Different-Phenotype (%) [6]: 19% | Total Cell Count [6]: 43 | Population Apoptotic (%) [7]: 65% | Population Fragmented Nuclei (%) [7]: 36% | Population Healthy Nuclei (%) [7]: 50% | Population Hoechst High Intensity Objects (%) [7]: 18% | Population Membrane Permeable-Phenotype (%) [7]: 2% | Population Mitochondria Different-Phenotype (%) [7]: 47% | Population Mitotic Cells (%) [7]: 34% | Population Normal (%) [7]: 81% | Population Pyknosed Nuclei (%) [7]: 13% | Population Tubulin-Different-Phenotype (%) [7]: 15% | Total Cell Count [7]: 197 | Population Apoptotic (%) [8]: 50% | Population Fragmented Nuclei (%) [8]: 26% | Population Healthy Nuclei (%) [8]: 56% | Population Hoechst High Intensity Objects (%) [8]: 29% | Population Membrane Permeable-Phenotype (%) [8]: 0% | Population Mitochondria Different-Phenotype (%) [8]: 23% | Population Mitotic Cells (%) [8]: 50% | Population Normal (%) [8]: 70% | Population Pyknosed Nuclei (%) [8]: 17% | Population Tubulin-Different-Phenotype (%) [8]: 11% | Total Cell Count [8]: 90 | Population Apoptotic (%) [9]: 53% | Population Fragmented Nuclei (%) [9]: 16% | Population Healthy Nuclei (%) [9]: 54% | Population Hoechst High Intensity Objects (%) [9]: 4% | Population Membrane Permeable-Phenotype (%) [9]: 6% | Population Mitochondria Different-Phenotype (%) [9]: 34% | Population Mitotic Cells (%) [9]: 46% | Population Normal (%) [9]: 95% | Population Pyknosed Nuclei (%) [9]: 28% | Population Tubulin-Different-Phenotype (%) [9]: 15% | Total Cell Count [9]: 257 | Population Apoptotic (%) [10]: 55% | Population Fragmented Nuclei (%) [10]: 11% | Population Healthy Nuclei (%) [10]: 81% | Population Hoechst High Intensity Objects (%) [10]: 7% | Population Membrane Permeable-Phenotype (%) [10]: 15% | Population Mitochondria Different-Phenotype (%) [10]: 17% | Population Mitotic Cells (%) [10]: 44% | Population Normal (%) [10]: 92% | Population Pyknosed Nuclei (%) [10]: 7% | Population Tubulin-Different-Phenotype (%) [10]: 20% | Total Cell Count [10]: 55 | Population Apoptotic (%) [11]: 62% | Population Fragmented Nuclei (%) [11]: 45% | Population Healthy Nuclei (%) [11]: 33% | Population Hoechst High Intensity Objects (%) [11]: 20% | Population Membrane Permeable-Phenotype (%) [11]: 14% | Population Mitochondria Different-Phenotype (%) [11]: 36% | Population Mitotic Cells (%) [11]: 37% | Population Normal (%) [11]: 79% | Population Pyknosed Nuclei (%) [11]: 21% | Population Tubulin-Different-Phenotype (%) [11]: 21% | Total Cell Count [11]: 200 | Population Apoptotic (%) [12]: 69% | Population Fragmented Nuclei (%) [12]: 26% | Population Healthy Nuclei (%) [12]: 48% | Population Hoechst High Intensity Objects (%) [12]: 27% | Population Membrane Permeable-Phenotype (%) [12]: 8% | Population Mitochondria Different-Phenotype (%) [12]: 25% | Population Mitotic Cells (%) [12]: 30% | Population Normal (%) [12]: 72% | Population Pyknosed Nuclei (%) [12]: 26% | Population Tubulin-Different-Phenotype (%) [12]: 20% | Total Cell Count [12]: 127

CCC1=C[C@@H]2C[N@](C1)Cc1c([nH]c3ccccc13)[C@@](C(=O)OC)(c1cc3c(cc1OC)N(C)[C@H]1[C@@](O)(C(=O)OC)[C@H](OC(C)=O)[C@]4(CC)C=CCN5CC[C@]31[C@@H]54)C2.O=C(O)C(O)C(O)C(=O)O.O=C(O)C(O)C(O)C(=O)O [VINORELBINE TARTRATE]
Population Apoptotic (%) [1]: 55% and 29% | Population Fragmented Nuclei (%) [1]: 14% and 9% | Population Healthy Nuclei (%) [1]: 59% and 76% | Population Mitochondria Different-Phenotype (%) [1]: 34% and 22% | Population Mitotic Cells (%) [1]: 44% and 70% | Population Normal (%) [1]: 97% and 92% | Population Pyknosed Nuclei (%) [1]: 25% and 14% | Population Tubulin-Different-Phenotype (%) [1]: 26% | Population Fragmented Nuclei (%) [2]: 22% | Population Healthy Nuclei (%) [2]: 50% and 69% | Population Hoechst High Intensity Objects (%) [2]: 16% and 20% | Population Mitochondria Different-Phenotype (%) [2]: 30% | Population Mitotic Cells (%) [2]: 36% and 80% | Population Normal (%) [2]: 83% and 79% | Population Pyknosed Nuclei (%) [2]: 27% and 16% | Population Tubulin-Different-Phenotype (%) [2]: 45% and 34% | Population Apoptotic (%) [3]: 53% and 34% | Population Fragmented Nuclei (%) [3]: 14% and 8% | Population Healthy Nuclei (%) [3]: 74% and 76% | Population Hoechst High Intensity Objects (%) [3]: 6% and 8% | Population Mitochondria Different-Phenotype (%) [3]: 35% and 24% | Population Mitotic Cells (%) [3]: 46% and 65% | Population Normal (%) [3]: 93% and 91% | Population Pyknosed Nuclei (%) [3]: 11% and 14% | Population Tubulin-Different-Phenotype (%) [3]: 20% and 18% | Total Cell Count [3]: 168 and 185 | Population Fragmented Nuclei (%) [4]: 12% and 11% | Population Healthy Nuclei (%) [4]: 58% and 67% | Population Hoechst High Intensity Objects (%) [4]: 13% and 18% | Population Membrane Permeable-Phenotype (%) [4]: 56% and 20% | Population Mitochondria Different-Phenotype (%) [4]: 45% and 18% | Population Mitotic Cells (%) [4]: 40% and 82% | Population Normal (%) [4]: 86% and 81% | Population Pyknosed Nuclei (%) [4]: 29% and 21% | Population Tubulin-Different-Phenotype (%) [4]: 45% | Total Cell Count [4]: 132 and 78 | Population Apoptotic (%) [5]: 35% and 65% | Population Fragmented Nuclei (%) [5]: 20% and 14% | Population Healthy Nuclei (%) [5]: 49% and 56% | Population Hoechst High Intensity Objects (%) [5]: 1% and 3% | Population Membrane Permeable-Phenotype (%) [5]: 21% and 52% | Population Mitochondria Different-Phenotype (%) [5]: 26% and 37% | Population Mitotic Cells (%) [5]: 64% and 34% | Population Normal (%) [5]: 98% and 96% | Population Pyknosed Nuclei (%) [5]: 30% and 28% | Population Tubulin-Different-Phenotype (%) [5]: 41% and 34% | Population Apoptotic (%) [6]: 61% | Population Fragmented Nuclei (%) [6]: 30% and 22% | Population Healthy Nuclei (%) [6]: 36% and 59% | Population Hoechst High Intensity Objects (%) [6]: 11% and 15% | Population Membrane Permeable-Phenotype (%) [6]: 60% and 22% | Population Mitochondria Different-Phenotype (%) [6]: 40% | Population Mitotic Cells (%) [6]: 38% | Population Normal (%) [6]: 88% and 84% | Population Pyknosed Nuclei (%) [6]: 33% and 18% | Population Tubulin-Different-Phenotype (%) [6]: 62% and 31% | Population Apoptotic (%) [7]: 63% and 43% | Population Fragmented Nuclei (%) [7]: 18% and 14% | Population Healthy Nuclei (%) [7]: 55% | Population Hoechst High Intensity Objects (%) [7]: 7% and 4% | Population Membrane Permeable-Phenotype (%) [7]: 55% | Population Mitochondria Different-Phenotype (%) [7]: 29% and 33% | Population Mitotic Cells (%) [7]: 36% and 56% | Population Normal (%) [7]: 92% and 95% | Population Pyknosed Nuclei (%) [7]: 25% and 30% | Population Tubulin-Different-Phenotype (%) [7]: 29% and 34% | Total Cell Count [7]: 176 and 207 | Population Apoptotic (%) [8]: 82% and 47% | Population Fragmented Nuclei (%) [8]: 21% and 17% | Population Healthy Nuclei (%) [8]: 43% | Population Hoechst High Intensity Objects (%) [8]: 9% and 14% | Population Mitochondria Different-Phenotype (%) [8]: 43% and 22% | Population Normal (%) [8]: 90% and 85% | Population Pyknosed Nuclei (%) [8]: 34% and 26% | Population Tubulin-Different-Phenotype (%) [8]: 38% and 22% | Total Cell Count [8]: 147 and 90

— ChEMBL document CHEMBL4689842, “EUbOPEN Chemogenomics Library wave 1” (2021)
